# AI-2 QS mod – modulators of Vibrio harveyi AI-2 quorum sensing system | Vibrio harveyi JMH597 AI-2 luminescence/OD600 ratio, 9 h; stronger effect = lower value; strain lacks LuxN and CqsS sensors; 0 = neutral-control median | activity change, % at 7.5 µM | hit rate 0.4% among 300,000 | AID 2094; in the data active = activity change below about -75%, passing the limit was not always enough;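 also: luminescence divided by OD600 gain over 9 h not by final OD600 alone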
# ARNT TACC3 PPI – ARNT/TACC3 interaction disruption. hit rate 0.66% among 390,000. Q9Y6A5. inhibition, % at 9.99 µM. AID 623870. AlphaScreen His-ARNT PAS-B/GST-TACC3 binding, luminescence; TACC3 fragment carries E629A point mutation;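 active = mean inhibition of replicates at least 50% and at least half of replicates each reaching 50%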;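 also: 0% = complete ARNT plus TACC3 wells and 100% = ARNT alone without TACC3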
# HIF act – HIF pathway transcriptional activation; U2OS HRE-luciferase reporter, luminescence; normalized: DMSO 0%, desferrioxamine 100%; activation, % at 7.5 µM (by protocol); hit rate 0.32% among 300,000; AID 1910;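 active = mean activation of at least 10% of the iron chelator positive control signal, with at least half of replicates also reaching 10%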
# T cruzi inh – T. cruzi replication inhibition; T. cruzi beta-gal in NIH3T3, luminescence, 90 h; hit rate 1.4% among 300,000; inhibition, % (concentration not given with the values); AID 1885;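 active = mean inhibition across valid replicates above about 55%, limit read from the data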;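 also: signal also drops with host cell toxicity which is not excluded here; 0% = plate median of DMSO wells and 100% = zero luminescence signal; higher percent means less beta-gal luminescence so fewer parasites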
#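 System – NIH/3T3 host cells with β-galactosidase reporter T. cruzi · Doses – single 50 nL compound addition per well in DMSO · Reagent – 5000 T. cruzi trypomastigotes/well · Medium – Low-serum DMEM with 2% FBS · Timing – ≥90 h infection period, 3 h prior cell attachment · Evaluation – parasite load inhibition, % · Technique – GalScreen luminescence, 60 min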
# * = called active by the depositor; · = no result given; + = active, no number. In the library only some 2% were active in any assay of this set; here they are far more common.
SMILES,AI-2 QS mod,ARNT TACC3 PPI,HIF act,T cruzi inh
COCC#Cc1ccc2c(c1)O[C@@H](CN(C)C)[C@H](C)CN([C@@H](C)CO)S2(=O)=O,·,3,·,·
O=S(=O)(c1ccc(Br)cc1)c1nc(-c2ccco2)oc1NCCCn1ccnc1,·,64*,·,·
CCCNC(=O)N1C[C@H](C)[C@H](OC)CN(C)C(=O)c2cc(NS(=O)(=O)CC(F)(F)F)ccc2OC[C@H]1C,·,9,·,·
C[C@@H]1CN([C@@H](C)CO)C(=O)c2cccc(NS(=O)(=O)c3cccs3)c2O[C@H]1CN(C)S(=O)(=O)c1cn(C)cn1,·,-3,·,·
Cc1ccc(S(=O)(=O)/N=C(/NC(=S)Nc2ccccc2)c2ccccc2)cc1,37,-5,8,-3
Cc1c(Cl)cccc1NC(=O)CN1CCC(C(O)(c2ccccc2)c2ccccc2)CC1,24,-2,0,62*
c1ccc2c(c1)CC/C2=N/Nc1nc2ccccc2[nH]1,8,5,5,67*
Cc1ccc(C)c(OCCCN2CCc3ccccc3C2)c1,19,-22,-3,15
CC(C)OC(=O)c1cn(-c2ccccc2)nc1-c1ccco1,4,-2,1,56*
CCC(=O)Nc1ccc2c(c1)C(=O)N(C)C[C@@H](OC)[C@H](C)CN(Cc1cccnc1)[C@H](C)CO2,·,-6,·,·
CC(C)(C)CC(C)(C)NC(=S)Nc1ccc2nc(-c3ccccn3)c(-c3ccccn3)nc2c1,24,5,0,23
O=C(/C=C/c1cn(-c2ccccc2)nc1-c1cccc(Cl)c1)N1CCN(c2ccccn2)CC1,-9,-2,1,73*
O=S(=O)(NCC(c1cccnc1)N1CCN(Cc2ccccc2)CC1)c1ccc(Cl)cc1 (centres undefined),5,7,0,58*
COc1ccc(CSc2nncn2N)cc1Br,-2,+,0,-6
CCCCCc1cc(=O)oc2c(C(CCN3CCCCC3)c3ccc(OC)cc3)c(OC)cc(OC)c12 (centres undefined),10,14,-1,42
CCOc1nc(-c2ccccc2Cl)nc2ccccc12,21,-8,0,1
Cc1ccc(C(C)(C)C)c(OCCN2CCCC2)c1,8,2,-2,42
CCCc1cn(CC[C@@H]2CC[C@H](NC(=O)Cc3cccnc3)[C@H](CO)O2)nn1,·,-4,·,·
Cc1noc(C)c1NC(=O)Nc1ccc2c(c1)C(=O)N([C@@H](C)CO)C[C@H](C)[C@@H](CN(C)S(=O)(=O)c1c(C)noc1C)OCCCC[C@@H](C)O2,·,-2,·,·
CC1(OC(=O)c2ccco2)C(=O)C=C2C=C(C3CC3)OC=C2C1=O (centres undefined),16,4,0,-13
CCNC(=O)[C@@H]1[C@@H](CO)[C@@H]2Cn3c(ccc(-c4ccccc4)c3=O)[C@@H]2N1Cc1ccccn1,·,43*,·,·
c1ccc(CCn2nnnc2C(c2cccnc2)N2CCN(c3ccccc3)CC2)cc1 (centres undefined),14,-23,0,74*
O=C1CCCc2ccccc2N1Cc1ccc(F)cc1,2,1,42*,-5
CCOC(=O)CN1C(=N)N(c2nc(NC(C)C)nc(NC(C)C)n2)CC1=O,13,0,11*,2
COc1cccc(-c2ccc3ncnc(NCc4cccc(C)c4)c3c2)c1,·,-1,·,·
SMILES,AI-2 QS mod,ARNT TACC3 PPI,HIF act,T cruzi inh
C/C(=N\Nc1nc(N2CCCCC2)nc(N2CCOCC2)n1)c1ccccc1O,32,·,0,55*
Cc1ccc2nc(N(CCN(C)C)C(=O)c3ccc4c(c3)OCCO4)sc2c1,3,10,4,72*
Cc1cc(C)c(OCCCCN(C)C)c(Br)c1,15,-3,0,70*
O=C(C[C@H]1CC[C@@H](NC(=O)NC2CCCCC2)[C@H](CO)O1)NCc1ccc(Cl)cc1,·,-1,·,·
Cc1nnc(N/N=C/c2ccccc2F)n1N,20,2,-1,3
COc1ccc(NC(=O)N(C)C[C@H]2Oc3cc(C#CCN(C)C)ccc3S(=O)(=O)N([C@@H](C)CO)C[C@H]2C)cc1,·,-2,·,·
C=CCn1c(O)c(N=NC(=S)Nc2cccc(C)c2)c2ccccc21,39,-1,0,59*
O=C(C[C@H]1C[C@H]2c3cc(NC(=O)C4CCC4)ccc3O[C@H]2[C@@H](CO)O1)NCc1ccncc1,·,0,·,·
O=C(CCN1C(=O)COc2ccccc21)NCc1cccnc1,2,-15,0,-11
